Results taken from ChEMBL document CHEMBL1140196, “Synthesis and biological activities of some new fluorinated coumarins and 1-aza coumarins” (Eur J Med Chem, 2008).
Active and inactive are the calls of the source.

Key:
Rattus norvegicus [1] = test: Antiinflammatory activity in Wistar rat assessed as inhibition of formalin-induced paw oedema volume at 100 mg/kg, po administered 30 mins before formalin challenge after 1 hr relative to control; assay type: functional
Method in brief: (§1)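 Oral dosing at 100 mg/kg as a 2% CMC suspension, 30 min before injecting 3.5% formalin into the paw. Groups of six Wistar rats of either sex. Paw volume read by mercury-displacement plethysmograph at 0 h (right after formalin) and at 1, 2, 3, 4 and 5 h. Percent inhibition versus plain 2% CMC controls; SEM reported.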

[2] = Acute toxicity in po dosed albino mouse after 24 hrs; assay type: organism-based; settings: in vivo
Method in brief: (§2)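 Groups of six albino mice (20–25 g), fasted overnight, dosed once orally or intraperitoneally at 100 to 1000 mg kg^-1 body weight. Observed for 24 h for mortality and signs of acute toxicity (altered motor activity, tremors, convulsion, sedation, lacrimation). LD50 cut-off set at the highest dose tested, 1000 mg kg^-1.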

Rattus norvegicus [3] = test: Antiinflammatory activity in Wistar rat assessed as inhibition of formalin-induced paw oedema volume at 100 mg/kg, po administered 30 mins before formalin challenge after 4 hrs relative to control; assay type: functional; method in brief: as §1
Rattus norvegicus [4] = test: Gastrointestinal toxicity in Wistar rat assessed as ulcerogenic effect at 400 mg/kg, po administered twice at 2 hrs interval after 4 hrs; assay type: organism-based; parameters: dose 400 mg/kg, route oral; settings: in vivo
Method in brief: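 Male Wistar rats fasted 36 h, then given 400 mg/kg orally twice, 2 h apart. Animals killed 4 h later and the stomach examined for lesions; ulcer index recorded.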

[5] = Acute toxicity in ip dosed albino mouse after 24 hrs; assay type: organism-based; settings: in vivo; method in brief: as §2
Rattus norvegicus [6] = test: Antiinflammatory activity in Wistar rat assessed as inhibition of formalin-induced paw oedema volume at 100 mg/kg, po administered 30 mins before formalin challenge after 2 hrs relative to control; assay type: functional; method in brief: as §1
Mus musculus = test: Analgesic activity in albino mouse assessed as inhibition of acetic acid-induced writhing at 10 mg/kg, po; assay type: functional
Method in brief: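 Acetic acid writhing test: 0.6% acetic acid at 0.1 ml/10 g given intraperitoneally to albino mice of both sexes (18–22 g). Compounds given orally at 10 mg/kg as a suspension in 5% carboxymethyl cellulose. Indomethacin 10 mg/kg was the reference under the same conditions.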

Rattus norvegicus [7] = test: Antiinflammatory activity in Wistar rat assessed as inhibition of formalin-induced paw oedema volume at 100 mg/kg, po administered 30 mins before formalin challenge after 5 hrs relative to control; assay type: functional; method in brief: as §1
Rattus norvegicus [8] = test: Antiinflammatory activity in Wistar rat assessed as inhibition of formalin-induced paw oedema volume at 100 mg/kg, po administered 30 mins before formalin challenge after 3 hrs relative to control; assay type: functional; method in brief: as §1
Macrophomina phaseolina [9] = test: Antifungal activity against Rhizoctonia bataticola at 25 ug/mL after 48 hrs by cup-plate method; assay type: functional
Bacillus [10] = test: Antibacterial activity against […] at 50 ug/mL after 48 hrs by cup-plate method; assay type: functional
Bacillus [11] = test: Antibacterial activity against […] at 100 ug/mL after 48 hrs by cup-plate method; assay type: functional
Aspergillus niger [12] = test: Antifungal activity against Aspergillus niger at 100 ug/mL after 48 hrs by cup-plate method; assay type: functional
Macrophomina phaseolina [13] = test: Antifungal activity against Rhizoctonia bataticola at 50 ug/mL after 48 hrs by cup-plate method; assay type: functional; settings: for zone of inhibition at 50 µg/mL: read-out: IZ
Escherichia coli [14] = test: Antibacterial activity against Escherichia coli at 100 ug/mL after 48 hrs by cup-plate method; assay type: functional
Aspergillus niger [15] = test: Antifungal activity against Aspergillus niger at 50 ug/mL after 48 hrs by cup-plate method; assay type: functional
Escherichia coli [16] = test: Antibacterial activity against Escherichia coli at 50 ug/mL after 48 hrs by cup-plate method; assay type: functional
Aspergillus niger [17] = test: Antifungal activity against Aspergillus niger at 25 ug/mL after 48 hrs by cup-plate method; assay type: functional; settings: for zone of inhibition at 25 µg/mL: read-out: IZ
Escherichia coli [18] = test: Antibacterial activity against Escherichia coli at 25 ug/mL after 48 hrs by cup-plate method; assay type: functional; settings: for zone of inhibition at 25 µg/mL: read-out: IZ
Bacillus [19] = test: Antibacterial activity against […] at 25 ug/mL after 48 hrs by cup-plate method; assay type: functional; settings: for zone of inhibition at 25 µg/mL: read-out: IZ
Macrophomina phaseolina [20] = test: Antifungal activity against Rhizoctonia bataticola at 100 ug/mL after 48 hrs by cup-plate method; assay type: functional

Compound	inhibition at 25 µg/mL (Macrophomina phaseolina [9]) [%]	inhibition at 50 µg/mL (Bacillus [10]) [%]	inhibition at 100 µg/mL (Bacillus [11]) [%]	inhibition at 100 µg/mL (Aspergillus niger [12]) [%]	inhibition at 50 µg/mL (Macrophomina phaseolina [13]) [%]	zone of inhibition at 50 µg/mL (Macrophomina phaseolina [13]) [mm]	inhibition at 100 µg/mL (Escherichia coli [14]) [%]	inhibition at 50 µg/mL (Aspergillus niger [15]) [%]	inhibition at 50 µg/mL (Escherichia coli [16]) [%]	inhibition at 25 µg/mL (Aspergillus niger [17]) [%]	zone of inhibition at 25 µg/mL (Aspergillus niger [17]) [mm]	Activity (Escherichia coli [18])	Activity (Bacillus [19])	inhibition at 100 µg/mL (Macrophomina phaseolina [20]) [%]	Activity (Macrophomina phaseolina [9])	Activity (Aspergillus niger [17])	inhibition at 25 µg/mL (Escherichia coli [18]) [%]	zone of inhibition at 25 µg/mL (Escherichia coli [18]) [mm]	inhibition at 25 µg/mL (Bacillus [19]) [%]	zone of inhibition at 25 µg/mL (Bacillus [19]) [mm]	further results
O=c1cc(CNc2ccc(F)cc2)c2c(ccc3ccccc32)o1																					inhibition in vivo at 100 mg/kg (Rattus norvegicus [1]): 63%; LD50 at 24 h [2]: > 1000 mg/kg; inhibition in vivo at 100 mg/kg (Rattus norvegicus [3]): 60%; UI (Rattus norvegicus [4]): 64.93; LD50 at 24 h [5]: > 800 mg/kg; inhibition in vivo at 100 mg/kg (Rattus norvegicus [6]): 35%; inhibition in vivo at 10 mg/kg (Mus musculus): 10.5%; inhibition in vivo at 100 mg/kg (Rattus norvegicus [7]): 77%; inhibition in vivo at 100 mg/kg (Rattus norvegicus [8]): 53%
Cc1cccc2c(COc3ccc(F)cc3)cc(=O)[nH]c12	21	31	62	60	36	90	57	36	33	22	52	inactive	inactive	58							
Cc1ccc2c(CNc3ccc(Cl)cc3)cc(=O)oc2c1		34	60	52	32	84	62	21	36					54	inactive	inactive	17	44	17	44	
COC1=CC(=O)C[C@@H](C)[C@]12Oc1c(Cl)c(OC)cc(OC)c1C2=O [GRISEOFULVIN]	100	100	100	100	100		100	100	100	100				100			100		100		
Cc1ccc2c(COc3ccc(Br)cc3)cc(=O)oc2c1		37	63	52	32	84	66	22	37					57	inactive	inactive	20	48	20	48	
O=c1cc(CNc2ccc(F)cc2)c2ccccc2[nH]1	21	36	68	63	36	90	57	41	34	24	54	inactive	inactive	60							
Cc1ccc2c(CNc3ccc(Br)cc3)cc(=O)oc2c1		37	63	55	35	90	64	23	35					59	inactive	inactive	13	38	21	50	
Cc1ccc2c(COc3ccc(F)cc3)cc(=O)oc2c1		37	64	52	30	80	62	21	37					53	inactive	inactive	17	44	21	50	
O=c1cc(COc2ccc(Cl)cc2)c2cc(Cl)ccc2[nH]1		31	60	53	33	84	50	25	30			inactive	inactive	55	inactive	inactive					
Cc1ccc2c(COc3ccc(Cl)cc3)cc(=O)oc2c1		33	62	50	27	75	65	22	35					54	inactive	inactive	14	40	14	40	
CN(C)C=O [DIMETHYLFORMAMIDE]						20					20							20		20	zone of inhibition at 100 µg/mL (Bacillus [11]; read-out: IZ): 20 mm; zone of inhibition at 100 µg/mL (Aspergillus niger [12]; read-out: IZ): 20 mm; zone of inhibition at 100 µg/mL (Escherichia coli [14]; read-out: IZ): 20 mm; zone of inhibition at 100 µg/mL (Macrophomina phaseolina [20]; read-out: IZ): 20 mm
O=c1cc(COc2ccc(Br)cc2)c2ccc(Cl)cc2[nH]1		26	60	60	31	80	50	35	30	18	46	inactive	inactive	54	inactive						
O=c1cc(COc2ccc(Br)cc2)c2cc(Cl)ccc2[nH]1		25	58	62	32	82	50	36	30	21	50	inactive	inactive	55	inactive						
CCn1cc(C(=O)O)c(=O)c2cc(F)c(N3CCNCC3)cc21 [NORFLOXACIN]	100	100	100	100	100		100	100	100	100				100			100		100		
O=c1cc(COc2ccc(Cl)cc2)c2ccc(Cl)cc2[nH]1		25	56	50	35	78	48	21	27			inactive	inactive	51	inactive	inactive					
O=c1cc(CNc2ccc(F)cc2)c2cc(Cl)ccc2o1	68	83	99	90	76		95	73	64	64				91			51	92	64		
